Values after ≈ are worked out from the molar mass of the structure shown. Active and inactive are the calls of the source. No cut-off for these calls is given here.
What was measured:
[1] = Antimycobacterial activity against Mycobacterium bovis BCG 1173P2; type: functional, Mycobacterium bovis BCG str. Pasteur 1173P2; details: Mycobacterium tuberculosis variant bovis BCG
Summary of the method: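 M. bovis BCG on Middlebrook 7H11 agar with OADC and increasing inhibitor concentrations. Serial 10-fold dilutions of actively growing culture plated, 37°C for 10 to 14 days.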

[2] = system: BCG; test: Inhibition of delta-9 desaturase activity in Mycobacterium bovis BCG cell extract 1173P2 assessed as inhibition of oleic acid synthesis at 25 ug/ml after 1 hr in presence of NADPH and [1-14C]stearoyl-CoA; type: cell-free; set-up: scale not given: the % may be the effect or the level left; details: Mycobacterium bovis BCG str. Pasteur 1173P2
Summary of the method: (§1)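 Cell-free assay. BCG grown in Sauton's with 20 µg/ml FeSO4, French-press lysed in 0.25 M sucrose. 1 mg lysate, 1 µmol NADPH, phosphate buffer pH 7.2, in 1 ml. Inhibitor preincubated 10 min at 37°C, then 0.25 µCi [1-14C]stearoyl-CoA added, 37°C 1 h. Saponified, methylated, [14C]oleate band scraped and counted. Triplicates, one of two experiments, mean ± SEM.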

[3] = system: Mycobacterium bovis BCG str. Pasteur 1173P2; test: Antimycobacterial activity against Mycobacterium bovis BCG 1173P2 assessed as inhibition of oleic acid methyl ester synthesis after 8 hrs; type: functional
Summary of the method: (§2)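 BCG in Sauton's medium, drug 8 h, then [14C]acetate labelling for 16 h. Methyl esters resolved by 2-D TLC: first dimension without silver, hexane-ethyl acetate 19:1 run twice; then silver nitrate layer, petroleum ether-diethyl ether 17:3 run three times. Triplicates, one of three experiments, mean ± SEM, Student's t test.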

[4] = system: Mycobacterium bovis BCG str. Pasteur 1173P2; test: Antimycobacterial activity against Mycobacterium bovis BCG 1173P2 assessed as inhibition of oleic acid methyl ester synthesis at 100 ug/ml after 8 hrs; type: functional; summary of the method: as §2
[5] = system: Mycolicibacterium smegmatis; test: Antimycobacterial activity against Mycobacterium smegmatis at 100 ug/ml after 15 to 20 days by agar proportion method; type: functional, organism-based
[6] = system: BCG 1173P2; test: Inhibition of delta-9 desaturase activity in Mycobacterium bovis BCG 1173P2 cell extract assessed as inhibition of oleic acid synthesis at 10 to 100 ug/ml after 1 hr in presence of NADPH and [1-14C]stearoyl-CoA; type: cell-free; details: Mycobacterium bovis BCG str. Pasteur 1173P2; summary of the method: as §1
[7] = system: Mycobacterium bovis BCG str. Pasteur 1173P2; test: Antimycobacterial activity against Mycobacterium bovis BCG 1173P2 assessed as inhibition of FAS-2 activity at 5 ug/ml after 8 hrs; type: functional
Summary of the method: (§3)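 Mid-log BCG in Sauton's medium, drug at 37°C for 8 h, then 1 µCi/ml [2-14C]acetate for 16 h. Cells PBS-washed, hydrolysed in 15% tetrabutylammonium hydroxide at 100°C overnight, methylated with CH3I. TLC: MAME bands scraped and counted; FAMEs (50,000 cpm) on reverse-phase TLC, chloroform-methanol 2:3. INH 1 µg/ml positive control. Triplicates, one of three experiments, mean ± SEM.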

[8] = system: Mycobacterium bovis BCG str. Pasteur 1173P2; test: Antimycobacterial activity against Mycobacterium bovis BCG 1173P2 assessed as inhibition of mycolic acid biosynthesis; type: functional; summary of the method: as §3
[9] = system: Mycobacterium bovis BCG str. Pasteur 1173P2; test: Antimycobacterial activity against Mycobacterium bovis BCG 1173P2 assessed as inhibition of mycolic acid biosynthesis at 100 ug/ml after 8 hrs; type: functional; set-up: scale not given: the % may be the effect or the level left; summary of the method: as §3
[10] = system: Mycobacterium tuberculosis; test: Antimycobacterial activity against Mycobacterium tuberculosis H37Rv at 10 ug/ml after 15 to 20 days by agar proportion method; type: functional
Summary of the method: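 Agar proportion method. H37Rv grown in 7H9 at 37°C with shaking to OD600 1.0. Diluted log-phase culture giving about 1,000 CFU plated on 7H11+OADC control and drug-containing plates, incubated 37°C.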

| SMILES | MIC [1] [µg/mL] | Activity [2] [%] | Activity [3] | Activity [4] | Activity [5] | Activity [6] | Activity [7] | Activity [8] | Activity [9] [%] | Activity [10] [%] |
| --- | --- | --- | --- | --- | --- | --- | --- | --- | --- | --- |
| O=C(CC(=O)C(F)(F)F)c1ccc([N+](=O)[O-])cc1 | 50 (≈ 191 µM) | 25 | Dose-dependent effect | Active |  |  |  |  |  |  |
| Oc1ccc(Cl)cc1Oc1ccc(Cl)c2cccnc12 | 10 (≈ 32.7 µM) | 75 | Dose-dependent effect | Active | inactive | Dose-dependent effect | Active | Active | 55 | 99 |

From ChEMBL document CHEMBL1255244, “Antimycobacterial Activity and Mechanism of Action of NAS-91” (2008)
